Calls of active or inactive are those of the source. No cut-off for these calls is given here.
Experiments:
[1] = tested on: Tyrosine-protein kinase ABL1 (Homo sapiens), P00519 [Y253F]; assay: Binding affinity to human phosphorylated ABL1 Y253F mutant (S229 to K512 residues) expressed in mammalian expression system assessed as residual binding level at 1 uM by Kinomescan method relative to control
In short: (§1)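 Single-concentration (1 μM) competition-binding screen run by KINOMEscan against a panel of 468 purified kinases and mutants. The read-out is the relative binding activity of the test compound to each kinase.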

[2] = target: Atypical kinase COQ8A, mitochondrial (Homo sapiens) (UniProt Q8NI60); assay: Binding affinity to wild-type human full length ADCK3 (M280 to Q647 residues) expressed in bacterial expression system assessed as residual binding level at 1 uM by Kinomescan method relative to control; in short: as §1
[3] = target: 5'-AMP-activated protein kinase catalytic subunit alpha-2 (Homo sapiens) (UniProt P54646); assay: Binding affinity to wild-type human partial length AMPK alpha2 (M1 to E306 residues) expressed in bacterial expression system assessed as residual binding level at 1 uM by Kinomescan method relative to control
In short: (§2)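 Single-concentration KINOMEscan (DiscoverX) binding screen at 1 μM against a panel of 468 purified kinases and mutants. The read-out is binding relative to control.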

[4] = target: Ankyrin repeat and protein kinase domain-containing protein 1 (Homo sapiens) (UniProt Q8NFD2); assay: Binding affinity to wild-type human partial length ANKK1 (M1 to A305 residues) expressed in mammalian expression system assessed as residual binding level at 1 uM by Kinomescan method relative to control; in short: as §2
[5] = target: Aurora kinase A (Homo sapiens) (UniProt O14965); assay: Binding affinity to wild-type human partial length AURKA (E122 to K401 residues) expressed in mammalian expression system assessed as residual binding level at 1 uM by Kinomescan method relative to control
In short: (§3)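 Kinome-wide competition binding screen against a panel of 468 purified kinases/mutants, with the test compound at a single concentration of 1 μM. Read-out is the relative binding activity of each kinase in the presence of compound.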

[6] = target: Epithelial discoidin domain-containing receptor 1 (Homo sapiens, UniProt Q08345); assay: Binding affinity to wild-type human partial length DDR1 (R565 to V876 residues) expressed in bacterial expression system assessed as residual binding level at 1 uM by Kinomescan method relative to control; in short: as §3
[7] = target: Rhodopsin kinase GRK1 (Homo sapiens) (UniProt Q15835); assay: Binding affinity to wild-type human full length GRK1 (M1 to S563 residues) expressed in mammalian expression system assessed as residual binding level at 1 uM by Kinomescan method relative to control; in short: as §1
[8] = target: Glycogen synthase kinase-3 alpha (Homo sapiens) (UniProt P49840); assay: Binding affinity to wild-type human full length GSK3A (M1 to S483 residues) expressed in bacterial expression system assessed as residual binding level at 1 uM by Kinomescan method relative to control; in short: as §1
[9] = target: Interleukin-1 receptor-associated kinase 1 (Homo sapiens) (UniProt P51617); assay: Binding affinity to wild-type human partial length IRAK1 (R194 to S712 residues) expressed in mammalian expression system assessed as residual binding level at 1 uM by Kinomescan method relative to control
[10] = target: Serine/threonine-protein kinase LATS2 (Homo sapiens) (UniProt Q9NRM7); assay: Binding affinity to wild-type human partial length LATS2 (Q641 to V1088 residues) expressed in mammalian expression system assessed as residual binding level at 1 uM by Kinomescan method relative to control
[11] = target: Serine/threonine-protein kinase MARK2 (Homo sapiens) (UniProt Q7KZI7); assay: Binding affinity to wild-type human partial length MARK2 (M1 to R450 residues) expressed in bacterial expression system assessed as residual binding level at 1 uM by Kinomescan method relative to control; in short: as §3
[12] = target: Dual specificity mitogen-activated protein kinase kinase 4 (Homo sapiens) (UniProt P45985); assay: Binding affinity to wild-type human partial length MEK4 (S84 to D399 residues) expressed in mammalian expression system assessed as residual binding level at 1 uM by Kinomescan method relative to control
[13] = target: Serine/threonine-protein kinase mTOR (Homo sapiens) (UniProt P42345); assay: Binding affinity to wild-type human partial length MTOR (L1382 to W2549 residues) expressed in mammalian expression system assessed as residual binding level at 1 uM by Kinomescan method relative to control
[14] = target: Myosin light chain kinase 2, skeletal/cardiac muscle (Homo sapiens) (UniProt Q9H1R3); assay: Binding affinity to wild-type human partial length MYLK2 (D258 to K570 residues) expressed in bacterial expression system assessed as residual binding level at 1 uM by Kinomescan method relative to control
[15] = target: Phosphatidylinositol 4,5-bisphosphate 3-kinase catalytic subunit gamma isoform (Homo sapiens) (UniProt P48736); assay: Binding affinity to wild-type human partial length PIK3CG (S144 to A1102 residues) expressed in mammalian expression system assessed as residual binding level at 1 uM by Kinomescan method relative to control
[16] = target: Serine/threonine-protein kinase pim-3 (Homo sapiens) (UniProt Q86V86); assay: Binding affinity to wild-type human partial length PIM3 (G16 to A317 residues) expressed in bacterial expression system assessed as residual binding level at 1 uM by Kinomescan method relative to control
[17] = target: Phosphatidylinositol 5-phosphate 4-kinase type-2 gamma (Homo sapiens) (UniProt Q8TBX8); assay: Binding affinity to wild-type human partial length PIP5K2C (M1 to A421 residues) expressed in mammalian expression system assessed as residual binding level at 1 uM by Kinomescan method relative to control
In short: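 KINOMEscan competition binding against a panel of 468 purified kinases/mutants, compound tested at 1 μM; readout is relative binding activity versus control.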

[18] = target: SRSF protein kinase 2 (Homo sapiens) (UniProt P78362); assay: Binding affinity to wild-type human full length SRPK2 (M1 to S686 residues) expressed in bacterial expression system assessed as residual binding level at 1 uM by Kinomescan method relative to control; in short: as §2
[19] = target: Serine/threonine-protein kinase VRK2 (Homo sapiens) (UniProt Q86Y07); assay: Binding affinity to wild-type human partial length VRK2 (M1 to T336 residues) expressed in mammalian expression system assessed as residual binding level at 1 uM by Kinomescan method relative to control
[20] = target: Serine/threonine-protein kinase 25 (Homo sapiens) (UniProt O00506); assay: Binding affinity to wild-type human partial length YSK1 (V14 to H295 residues) expressed in bacterial expression system assessed as residual binding level at 1 uM by Kinomescan method relative to control
[21] = species on record: Homo sapiens; assay: Selectivity index, ratio of IC50 for PDGFRbeta (unknown origin) by ADP-Glo kinase assay to IC50 for PDGFRalpha (unknown origin) by ADP-Glo kinase assay
[22] = tested on: NCI-H1703; assay: Induction of apoptosis in human NCI-H1703 cells assessed as cleaved PARP expression level at 0.3 to 10 uM after 72 hrs by Western blot analysis; format: functional, cell-based
In short: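 Cells exposed to compound or DMSO for the stated periods, then lysed and immunoblotted for PARP and caspase-3 cleavage, with β-actin as loading control. NCI-H1703 stimulation used PDGF AA at 100 ng/mL.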

Chain of Dual specificity mitogen-activated protein kinase kinase 4 (Homo sapiens) (P45985 whole entry, the tested form may be a part): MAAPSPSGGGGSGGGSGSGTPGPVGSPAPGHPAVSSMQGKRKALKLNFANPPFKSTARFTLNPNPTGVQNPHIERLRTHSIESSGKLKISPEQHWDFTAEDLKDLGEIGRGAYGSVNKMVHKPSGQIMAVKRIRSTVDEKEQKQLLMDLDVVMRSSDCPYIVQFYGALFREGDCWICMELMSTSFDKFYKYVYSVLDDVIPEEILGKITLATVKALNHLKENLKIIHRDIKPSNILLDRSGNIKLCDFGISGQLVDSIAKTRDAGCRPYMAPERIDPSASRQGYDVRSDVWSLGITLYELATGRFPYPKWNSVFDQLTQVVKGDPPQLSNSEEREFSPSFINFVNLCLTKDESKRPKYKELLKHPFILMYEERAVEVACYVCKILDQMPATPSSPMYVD
Chain of Aurora kinase A (Homo sapiens) (O14965 whole entry, the tested form may be a part): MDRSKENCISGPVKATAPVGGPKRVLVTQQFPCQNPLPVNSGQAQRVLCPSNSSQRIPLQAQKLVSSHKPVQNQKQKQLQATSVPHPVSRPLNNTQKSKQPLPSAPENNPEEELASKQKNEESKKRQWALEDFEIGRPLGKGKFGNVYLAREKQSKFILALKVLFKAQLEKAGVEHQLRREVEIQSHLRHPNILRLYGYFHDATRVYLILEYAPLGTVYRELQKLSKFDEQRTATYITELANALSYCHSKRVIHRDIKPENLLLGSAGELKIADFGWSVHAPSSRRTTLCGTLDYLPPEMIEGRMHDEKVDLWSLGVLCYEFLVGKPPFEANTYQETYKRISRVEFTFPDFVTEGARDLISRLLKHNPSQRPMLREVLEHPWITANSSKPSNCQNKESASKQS
Chain of Myosin light chain kinase 2, skeletal/cardiac muscle (Homo sapiens) (Q9H1R3 whole entry, the tested form may be a part, canonical isoform): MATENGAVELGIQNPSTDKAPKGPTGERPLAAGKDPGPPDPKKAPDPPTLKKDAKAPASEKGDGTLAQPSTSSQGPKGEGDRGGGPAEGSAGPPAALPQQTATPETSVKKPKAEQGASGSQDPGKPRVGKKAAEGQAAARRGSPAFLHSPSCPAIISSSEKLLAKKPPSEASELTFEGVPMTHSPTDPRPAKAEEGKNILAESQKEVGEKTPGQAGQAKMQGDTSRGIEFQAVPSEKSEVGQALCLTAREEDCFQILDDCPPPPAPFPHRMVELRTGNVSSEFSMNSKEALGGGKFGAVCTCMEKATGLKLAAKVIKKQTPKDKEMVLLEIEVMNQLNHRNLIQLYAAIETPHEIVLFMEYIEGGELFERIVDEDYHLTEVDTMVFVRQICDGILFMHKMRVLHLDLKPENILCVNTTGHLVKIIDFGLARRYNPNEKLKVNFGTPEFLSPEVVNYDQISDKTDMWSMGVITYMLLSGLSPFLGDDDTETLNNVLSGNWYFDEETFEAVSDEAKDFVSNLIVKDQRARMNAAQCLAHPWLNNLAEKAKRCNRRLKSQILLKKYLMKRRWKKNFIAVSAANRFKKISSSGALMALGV
Chain of SRSF protein kinase 2 (Homo sapiens) (P78362 whole entry, looked up, the tested form may be a part): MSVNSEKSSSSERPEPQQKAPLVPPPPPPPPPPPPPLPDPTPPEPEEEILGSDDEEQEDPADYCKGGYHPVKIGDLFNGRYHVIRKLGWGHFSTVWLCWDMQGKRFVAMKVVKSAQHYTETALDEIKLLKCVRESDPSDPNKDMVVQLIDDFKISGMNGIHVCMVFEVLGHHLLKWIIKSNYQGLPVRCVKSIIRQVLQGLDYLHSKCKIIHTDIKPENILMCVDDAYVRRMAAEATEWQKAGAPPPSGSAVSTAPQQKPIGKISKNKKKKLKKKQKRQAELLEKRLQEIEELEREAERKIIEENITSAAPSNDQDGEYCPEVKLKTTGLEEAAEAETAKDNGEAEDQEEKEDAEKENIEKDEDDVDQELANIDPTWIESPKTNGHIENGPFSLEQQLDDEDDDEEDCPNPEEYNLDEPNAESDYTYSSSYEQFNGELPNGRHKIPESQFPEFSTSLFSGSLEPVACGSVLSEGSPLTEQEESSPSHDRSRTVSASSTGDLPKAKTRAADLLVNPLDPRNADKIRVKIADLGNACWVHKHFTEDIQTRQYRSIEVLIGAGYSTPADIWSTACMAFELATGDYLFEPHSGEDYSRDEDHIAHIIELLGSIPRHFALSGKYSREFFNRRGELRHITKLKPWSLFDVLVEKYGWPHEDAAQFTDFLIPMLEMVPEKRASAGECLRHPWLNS
Chain of Serine/threonine-protein kinase LATS2 (Homo sapiens) (Q9NRM7 whole entry, the tested form may be a part): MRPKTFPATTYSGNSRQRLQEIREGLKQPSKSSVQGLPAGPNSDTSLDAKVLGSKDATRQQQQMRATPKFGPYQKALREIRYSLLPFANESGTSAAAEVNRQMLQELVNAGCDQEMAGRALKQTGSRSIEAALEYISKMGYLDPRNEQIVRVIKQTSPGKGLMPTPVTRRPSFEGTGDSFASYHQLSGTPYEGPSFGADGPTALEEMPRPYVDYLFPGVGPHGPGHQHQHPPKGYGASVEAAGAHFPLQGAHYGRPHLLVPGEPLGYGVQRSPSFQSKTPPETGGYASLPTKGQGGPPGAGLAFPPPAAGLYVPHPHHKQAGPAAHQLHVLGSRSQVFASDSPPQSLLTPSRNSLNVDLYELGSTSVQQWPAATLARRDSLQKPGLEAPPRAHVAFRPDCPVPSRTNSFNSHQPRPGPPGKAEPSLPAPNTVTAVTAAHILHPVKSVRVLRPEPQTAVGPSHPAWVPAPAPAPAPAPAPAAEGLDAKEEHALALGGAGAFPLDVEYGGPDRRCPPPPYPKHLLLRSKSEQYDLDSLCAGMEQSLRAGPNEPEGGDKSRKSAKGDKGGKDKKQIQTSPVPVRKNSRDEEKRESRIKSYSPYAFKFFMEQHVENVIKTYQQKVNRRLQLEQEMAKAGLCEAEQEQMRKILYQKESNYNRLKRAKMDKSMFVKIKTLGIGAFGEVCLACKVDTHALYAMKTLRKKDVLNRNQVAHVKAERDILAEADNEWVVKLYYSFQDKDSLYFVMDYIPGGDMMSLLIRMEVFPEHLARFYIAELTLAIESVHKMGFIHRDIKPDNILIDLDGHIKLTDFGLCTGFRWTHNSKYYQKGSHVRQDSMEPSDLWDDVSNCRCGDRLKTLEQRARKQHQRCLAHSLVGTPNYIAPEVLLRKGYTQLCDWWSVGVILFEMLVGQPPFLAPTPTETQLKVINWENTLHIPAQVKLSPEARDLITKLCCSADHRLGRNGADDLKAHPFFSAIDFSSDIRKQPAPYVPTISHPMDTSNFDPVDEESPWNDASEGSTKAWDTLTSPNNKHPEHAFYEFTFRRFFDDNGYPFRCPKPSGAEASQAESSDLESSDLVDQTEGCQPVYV
Chain of Serine/threonine-protein kinase VRK2 (Homo sapiens) (Q86Y07 whole entry, the tested form may be a part): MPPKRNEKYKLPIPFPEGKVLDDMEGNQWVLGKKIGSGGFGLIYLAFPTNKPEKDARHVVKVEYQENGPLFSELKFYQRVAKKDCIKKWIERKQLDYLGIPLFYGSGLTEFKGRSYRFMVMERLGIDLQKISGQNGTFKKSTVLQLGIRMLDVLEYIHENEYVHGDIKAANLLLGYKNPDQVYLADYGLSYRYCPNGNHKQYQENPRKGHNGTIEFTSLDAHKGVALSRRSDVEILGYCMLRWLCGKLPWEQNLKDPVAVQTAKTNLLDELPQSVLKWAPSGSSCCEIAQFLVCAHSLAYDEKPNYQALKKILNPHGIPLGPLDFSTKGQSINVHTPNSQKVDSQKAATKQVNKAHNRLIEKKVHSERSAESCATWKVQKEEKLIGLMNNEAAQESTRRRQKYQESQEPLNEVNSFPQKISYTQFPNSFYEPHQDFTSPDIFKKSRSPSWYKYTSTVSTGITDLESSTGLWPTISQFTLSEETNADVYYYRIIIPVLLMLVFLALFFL
Chain of Interleukin-1 receptor-associated kinase 1 (Homo sapiens) (P51617 whole entry, looked up, the tested form may be a part): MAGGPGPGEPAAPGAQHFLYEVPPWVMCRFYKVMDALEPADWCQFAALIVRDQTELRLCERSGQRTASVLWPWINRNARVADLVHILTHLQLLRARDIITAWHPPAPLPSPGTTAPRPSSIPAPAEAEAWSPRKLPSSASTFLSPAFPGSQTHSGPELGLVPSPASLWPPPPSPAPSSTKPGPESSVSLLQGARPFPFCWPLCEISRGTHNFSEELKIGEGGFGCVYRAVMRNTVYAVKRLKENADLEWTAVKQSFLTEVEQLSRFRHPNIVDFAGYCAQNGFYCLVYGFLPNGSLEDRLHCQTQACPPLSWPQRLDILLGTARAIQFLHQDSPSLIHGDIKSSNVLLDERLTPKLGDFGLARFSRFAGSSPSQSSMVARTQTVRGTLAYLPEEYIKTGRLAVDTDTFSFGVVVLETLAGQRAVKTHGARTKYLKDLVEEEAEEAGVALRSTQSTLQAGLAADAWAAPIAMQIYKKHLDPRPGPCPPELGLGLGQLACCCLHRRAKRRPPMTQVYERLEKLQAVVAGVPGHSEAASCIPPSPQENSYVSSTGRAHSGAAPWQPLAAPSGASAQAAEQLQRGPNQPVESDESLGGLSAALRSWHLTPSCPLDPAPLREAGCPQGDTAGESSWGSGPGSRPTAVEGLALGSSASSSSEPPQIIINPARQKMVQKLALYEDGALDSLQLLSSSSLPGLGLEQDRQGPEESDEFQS

`Cc1ccc(NC(=O)c2ccc(CN(CCN(C)C)C(=O)c3cccnc3)cc2)cc1Nc1nccc(-c2cccnc2)n1` gave an Activity [1] of 90%, an Activity [2] of 100% and an Activity [3] of 100%. For the same compound, the Activity [4] was 100%, the Activity [5] was 74% and the Activity [6] was 3.9%. It also gave an Activity [7] of 96%, an Activity [8] of 100% and an Activity [9] of 98%. The Activity [10] was 100%, the Activity [11] was 91% and the Activity [12] was 100%. For the same compound, the Activity [13] was 100%, the Activity [14] was 100% and the Activity [15] was 99%. For the same compound, the Activity [16] was 100%, the Activity [17] was 37% and the Activity [18] was 86%. For the same compound, the Activity [19] was 100%, the Activity [20] was 100% and the Ratio IC50 [21] was 46. For the same compound, the Activity [22] was “inactive”.

— ChEMBL document CHEMBL4229344 (Eur J Med Chem, 2018)
